What follows are compounds tested against Ionotropic glutamate receptor NMDA 1/2D (Rattus norvegicus, UniProt P35439+Q62645) (assay: Positive allosteric modulation of recombinant rat GluN1/GluN2D receptor expressed in xenopus laevis oocyte assessed as potentiation of glutamate and glycine-induced current response at holding potential -40mV by two electrode voltage clamp method). Conditions: not given.
In short: (§1)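 Two-electrode voltage clamp at -40 mV, 23°C, pH 7.4 Ba²⁺ recording solution, on Xenopus oocytes expressing rat NMDA receptors. Currents were evoked by 100 µM glutamate plus 30 µM glycine, with compound co-applied (DMSO 0.05–0.5% final). Each compound used at least 4 oocytes from at least 2 frogs.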
For `CCOc1ccc(OCC2c3ccc(OC4CCCC4)cc3CCN2C(=O)c2cccc(Cl)c2)cc1` (stereo not given), the EC50 was 4.3 µM.
With `COc1ccc(OCC2c3ccc(OC(C)C)cc3CCN2C(=O)c2cccc(Br)c2)cc1` (stereo not given) the EC50 was 2.6 µM.

The compounds below were run against T1, Glutamate NMDA receptor; Grin1/Grin2b (Rattus norvegicus) (UniProt P35439+Q00960) (assay: Positive allosteric modulation of recombinant rat GluN1/GluN2B receptor expressed in xenopus laevis oocyte co-expressing GluN2A at 10 uM assessed as potentiation of glutamate and glycine-induced current response at holding potential -40mV by two electrode voltage clamp method relative to control). Conditions: not given.
In short: (§2)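 Triheteromeric GluN1/GluN2A/GluN2B receptors were expressed in oocytes using GluN2 subunits with modified intracellular domains controlling surface expression. Compound was tested at 10 µM by TEVC at -40 mV against maximally effective glutamate and glycine; n=14 oocytes.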
With `CCOc1ccc(OC[C@@H]2c3ccc(OC(C)C)cc3CCN2C(=O)c2cccc(F)c2)cc1` the Activity was 177%.

These compounds were tested against T1, Glutamate NMDA receptor; Grin1/Grin2b (Rattus norvegicus) (assay: Positive allosteric modulation of recombinant rat GluN1/GluN2B receptor expressed in xenopus laevis oocyte assessed as potentiation of glutamate and glycine-induced current response at 30 uM at holding potential -40mV by two electrode voltage clamp method relative to control). Conditions: not given.
In short: as §1, with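 “final). […]” for “final).”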
Work on `CCOc1ccc(OC[C@@H]2c3ccc(OC(C)C)cc3CCN2C(=O)c2cccc(F)c2)cc1` yielded an Emax of 204%.

The compounds below were run against T1, Glutamate NMDA receptor; Grin1/Grin2b (Rattus norvegicus) (assay: Positive allosteric modulation of recombinant rat GluN1/GluN2B receptor expressed in xenopus laevis oocyte assessed as potentiation of glutamate and glycine-induced current response at 10 uM at holding potential -40mV by two electrode voltage clamp method relative to control). Conditions: 30 uM, in the assay text read “at 30 uM” for “at 10 uM”.
In short: as §1, with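 “final). […]” for “final).”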
In the case of `CCOc1ccc(OCC2c3ccc(OC4CCCC4)cc3CCN2C(=O)c2cccc(Cl)c2)cc1` (stereo not given), the Emax is reported as 221%.
`COc1ccc(OCC2c3ccc(OC(C)C)cc3CCN2C(=O)c2cccc(Br)c2)cc1` (stereo not given) showed an Emax of 204%.
Compound `CCOc1ccc(OCC2c3ccc(OC(C)C)cc3CCN2C(=O)c2cccc(Cl)c2)cc1` (stereo not given) has an Emax of 158%.

What follows are compounds tested against T2, Ionotropic glutamate receptor NMDA 1/2D (Rattus norvegicus) (UniProt P35439+Q62645) (assay: Positive allosteric modulation of recombinant rat GluN1/GluN2D receptor expressed in xenopus laevis oocyte assessed as potentiation of glycine-induced current response at 30 uM at holding potential -40mV by two electrode voltage clamp method). Conditions: not given.
Work on `CCOc1ccc(OC[C@@H]2c3ccc(OC(C)C)cc3CCN2C(=O)c2cccc(F)c2)cc1` yielded an Activity of 110%.

These compounds were tested against Glutamate NMDA receptor; Grin1/Grin2a (Rattus norvegicus) (UniProt P35439+Q00959) (assay: Positive allosteric modulation of recombinant rat GluN1/GluN2A receptor expressed in xenopus laevis oocyte co-expressing GluN2B assessed as potentiation of glutamate and glycine-induced current response at 10 uM at holding potential -40mV by two electrode voltage clamp method relative to control). Conditions: not given.
`CCOc1ccc(OC[C@@H]2c3ccc(OC(C)C)cc3CCN2C(=O)c2cccc(F)c2)cc1` gave an Activity of 103%.

These compounds were tested against T3, Glutamate NMDA receptor; Grin1/Grin2b (Rattus norvegicus, UniProt P35439+Q00960) (assay: Positive allosteric modulation of recombinant rat GluN1/GluN2B receptor expressed in xenopus laevis oocyte assessed as potentiation of glutamate and glycine-induced current response at holding potential -40mV by two electrode voltage clamp method). Conditions: not given.
In short: as §1
Work on `CCOc1ccc(OC[C@@H]2c3ccc(OC(C)C)cc3CCN2C(=O)c2cccc(F)c2)cc1` yielded an EC50 of 4.7 µM.
`CCOc1ccc(OCC2c3ccc(OC4CCCC4)cc3CCN2C(=O)c2cccc(Cl)c2)cc1` (stereo not given) gave an EC50 of 4 µM.
`COc1ccc(OCC2c3ccc(OC(C)C)cc3CCN2C(=O)c2cccc(Br)c2)cc1` (stereo not given) gave an EC50 of 3.9 µM.
`CCOc1ccc(OCC2c3ccc(OC(C)C)cc3CCN2C(=O)c2cccc(Cl)c2)cc1` (stereo not given) gave an EC50 of 5.3 µM.

These compounds were tested against T1, Glutamate NMDA receptor; Grin1/Grin2b (Rattus norvegicus) (assay: Positive allosteric modulation of recombinant rat GluN1/GluN2B receptor expressed in xenopus laevis oocyte assessed as potentiation of glutamate and glycine-induced current response at 30 uM at holding potential -40mV by two electrode voltage clamp method relative to control). Conditions: not given.
`CCOc1ccc(OCC2c3ccc(OC(C)C)cc3CCN2C(=O)c2cc(Cl)cc(Cl)c2)cc1` (stereo not given) showed an Activity of 105%.
`COc1ccccc1OCC1c2ccc(OC(C)C)cc2CCN1C(=O)c1cccc(Cl)c1` (stereo not given) gave an Activity of 108%.

What follows are compounds tested against Glutamate NMDA receptor; Grin1/Grin2c (Rattus norvegicus, UniProt P35439+Q00961) (assay: Positive allosteric modulation of recombinant rat GluN1/GluN2C receptor expressed in xenopus laevis oocyte assessed as potentiation of glutamate and glycine-induced current response at holding potential -40mV by two electrode voltage clamp method). Conditions: not given.
In short: as §1
Work on `CCOc1ccc(OC[C@@H]2c3ccc(OC(C)C)cc3CCN2C(=O)c2cccc(F)c2)cc1` yielded an EC50 of 3.6 µM.
`CCOc1ccc(OCC2c3ccc(OC4CCCC4)cc3CCN2C(=O)c2cccc(Cl)c2)cc1` (stereo not given) gave an EC50 of 4.2 µM.
For `COc1ccc(OCC2c3ccc(OC(C)C)cc3CCN2C(=O)c2cccc(Br)c2)cc1` (stereo not given), the EC50 was 1.8 µM.
`CCOc1ccc(OCC2c3ccc(OC(C)C)cc3CCN2C(=O)c2cccc(Cl)c2)cc1` (stereo not given) was tested, and the EC50 was 1.8 µM.

What follows are compounds tested against T2, Ionotropic glutamate receptor NMDA 1/2D (Rattus norvegicus) (assay: Positive allosteric modulation of recombinant rat GluN1/GluN2D receptor expressed in xenopus laevis oocyte assessed as potentiation of glutamate and glycine-induced current response at 10 uM at holding potential -40mV by two electrode voltage clamp method relative to control). Conditions: not given.
In short: as §1, with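 “final). […]” for “final).”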
`CCOc1ccc(OCC2c3ccc(OC(C)C)cc3CCN2C(=O)c2ccc(Cl)c(Cl)c2)cc1` (stereo not given) gave an Activity of 122%.
Work on `CCOc1ccc(OCC2c3ccc(OC(C)C)cc3CCN2C(=O)c2cc(Cl)cc(Cl)c2)cc1` (stereo not given) yielded an Activity of 80%.
For `CCOc1ccc(OCC2c3ccc(OC4CCCC4)cc3CCN2C(=O)c2cccc(Cl)c2)cc1` (stereo not given), the Activity was 193% and the Emax was 188%.
Work on `COc1ccccc1OCC1c2ccc(OC(C)C)cc2CCN1C(=O)c1cccc(Cl)c1` (stereo not given) yielded an Activity of 99%.
`COc1ccc(OCC2c3ccc(OC(C)C)cc3CCN2C(=O)c2cccc(Br)c2)cc1` (stereo not given) gave an Activity of 312% and an Emax of 338%.
In the case of `CCOc1ccc(OCC2c3ccc(OC(C)C)cc3CCN2C(=O)c2cccc(Cl)c2)cc1` (stereo not given), the Activity is reported as 102%.

What follows are compounds tested against T4, Glutamate NMDA receptor; Grin1/Grin2c (Rattus norvegicus) (UniProt P35439+Q00961) (assay: Positive allosteric modulation of recombinant rat GluN1/GluN2C receptor expressed in xenopus laevis oocyte assessed as potentiation of glutamate and glycine-induced current response at 30 uM at holding potential -40mV by two electrode voltage clamp method relative to control). Conditions: not given.
`COc1ccccc1OCC1c2ccc(OC(C)C)cc2CCN1C(=O)c1cccc(Cl)c1` (stereo not given) gave an Activity of 110%.

These compounds were tested against T4, Glutamate NMDA receptor; Grin1/Grin2c (Rattus norvegicus) (assay: Positive allosteric modulation of recombinant rat GluN1/GluN2C receptor expressed in xenopus laevis oocyte assessed as potentiation of glutamate and glycine-induced current response at 10 uM at holding potential -40mV by two electrode voltage clamp method relative to control). Conditions: 10 uM.
In short: as §1, with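 “final). […]” for “final).”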
With `CCOc1ccc(OCC2c3ccc(OC4CCCC4)cc3CCN2C(=O)c2cccc(Cl)c2)cc1` (stereo not given) the Emax was 210%.
In the case of `COc1ccc(OCC2c3ccc(OC(C)C)cc3CCN2C(=O)c2cccc(Br)c2)cc1` (stereo not given), the Emax is reported as 286%.
`CCOc1ccc(OCC2c3ccc(OC(C)C)cc3CCN2C(=O)c2cccc(Cl)c2)cc1` (stereo not given) gave an Emax of 128%.

Same assay, conditions: 30 uM, in the assay text read “at 30 uM” for “at 10 uM”
Work on `CCOc1ccc(OCC2c3ccc(OC(C)C)cc3CCN2C(=O)c2ccc(Cl)c(Cl)c2)cc1` (stereo not given) yielded an Activity of 150%.
Compound `CCOc1ccc(OCC2c3ccc(OC(C)C)cc3CCN2C(=O)c2cc(Cl)cc(Cl)c2)cc1` (stereo not given) has an Activity of 97%.
Compound `CCOc1ccc(OCC2c3ccc(OC4CCCC4)cc3CCN2C(=O)c2cccc(Cl)c2)cc1` (stereo not given) has an Activity of 187%.
`COc1ccc(OCC2c3ccc(OC(C)C)cc3CCN2C(=O)c2cccc(Br)c2)cc1` (stereo not given) gave an Activity of 270%.
`CCOc1ccc(OCC2c3ccc(OC(C)C)cc3CCN2C(=O)c2cccc(Cl)c2)cc1` (stereo not given) gave an Activity of 126%.

What follows are compounds tested against T4, Glutamate NMDA receptor; Grin1/Grin2c (Rattus norvegicus) (assay: Positive allosteric modulation of recombinant rat GluN1/GluN2C receptor expressed in xenopus laevis oocyte assessed as potentiation of glutamate and glycine-induced current response at 30 uM at holding potential -40mV by two electrode voltage clamp method relative to control). Conditions: not given.
In short: as §1
Work on `CCOc1ccc(OC[C@@H]2c3ccc(OC(C)C)cc3CCN2C(=O)c2cccc(F)c2)cc1` yielded an Emax of 128%.

Each compound was assayed against Ionotropic glutamate receptor NMDA1/2A/2B (Rattus norvegicus) (UniProt P35439+Q00959+Q00960) (assay: Positive allosteric modulation of recombinant rat GluN1/GluN2A/GluN2B receptor expressed in xenopus laevis oocyte assessed as potentiation of glutamate and glycine-induced current response at 10 uM at holding potential -40mV by two electrode voltage clamp method relative to control). Conditions: not given.
In short: as §2
In the case of `CCOc1ccc(OC[C@@H]2c3ccc(OC(C)C)cc3CCN2C(=O)c2cccc(F)c2)cc1`, the Activity is reported as 136%.

Each compound was assayed against T3, Glutamate NMDA receptor; Grin1/Grin2b (assay: not given). Conditions: not given.
For `NCCCNCCCCNCCCN` [SPERMINE], the EC50 was 100 to 200 µM.

Each compound was assayed against T1, Glutamate NMDA receptor; Grin1/Grin2b (Rattus norvegicus) (assay: Positive allosteric modulation of recombinant rat GluN1/GluN2B receptor expressed in xenopus laevis oocyte assessed as compound concentration required to show two fold increase in glutamate and glycine-induced current response at holding potential -40mV by two electrode voltage clamp method). Conditions: not given.
For `CCOc1ccc(OC[C@@H]2c3ccc(OC(C)C)cc3CCN2C(=O)c2cccc(F)c2)cc1`, the CD was 40 µM.

— ChEMBL document CHEMBL4011622, “The Structure-Activity Relationship of a Tetrahydroisoquinoline Class of N-Methyl-d-Aspartate Receptor Modulators that Potentiates GluN2B-Containing N-Methyl-d-Aspartate Receptors” (J Med Chem, 2017)
